This note sets out measurements from ChEMBL document CHEMBL1129987, “Structure-based design of nonpeptidic HIV protease inhibitors: the sulfonamide-substituted cyclooctylpyramones” (J Med Chem, 1997).

Data set [1] deals with Human immunodeficiency virus 1. In words: Antiviral activity in HIV-1 infected H9 cells. The following applies: Human immunodeficiency virus 1, H9; read-out: ED50 (the source's name). The class given is functional. The essentials:
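H9 cells infected with HIV-1 IIIB at MOI about 0.005, spun down (200g, 10 min), resuspended at 8 × 10^5 cells/mL in RPMI Complete and mixed with compound; final DMSO 0.1%, triplicate per concentration. After 5 days at 37 °C in 5% CO2, supernatant p24 antigen was measured by ELISA. ED50 is the drug amount that reduces p24 by 50% versus DMSO drug-free controls.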

The nature of data set [2]: Median cell culture toxic dose was evaluated against H9 cell line. It is filed as ADME, cell-based. The following applies: human, H9 cells; read-out: CCTD50.
Data set [3] has as its target Human immunodeficiency virus type 1 protease (Human immunodeficiency virus 1, UniProt Q72874). In words: Binding affinity against HIV-1 protease.

As to `CCCC(c1cccc(NS(=O)(=O)c2ccc(F)cc2)c1)c1c(O)c2c(oc1=O)CCCCCC2` (configuration not stated), the EC50 in data set [1] is 6.3 µM. The CC50 in data set [2] was greater than 30 µM. This compound also showed a Ki in data set [3] of 0.0021 µM.

For `O=C(O)c1cccc(S(=O)(=O)Nc2cccc(C(c3c(O)c4c(oc3=O)CCCCCC4)C3CC3)c2)c1` (configuration not stated), the EC50 in data set [1] is greater than 10 µM. Further, in data set [2], the CC50 is greater than 30 µM. In data set [3], this compound gave a Ki of 0.0045 µM.

With `O=c1c2c(oc(O)c1[C@@H](c1cccc(NS(=O)(=O)c3cccc4cccnc34)c1)C1CC1)CCCCCC2`, in data set [1], the EC50 is 7.2 µM. Also, the CC50 in data set [2] is greater than 30 µM. The compound further came in with a Ki in data set [3] of 0.0009 µM.

As to `CCC(c1cccc(NS(=O)(=O)c2ccc(Cl)cc2)c1)c1c(O)c2c(oc1=O)CCCCCC2` (configuration not stated), the EC50 in data set [1] came out at 4.7 µM. Further, the CC50 in data set [2] was greater than 30 µM. This compound also returned a Ki in data set [3] of 0.0035 µM.

On to `COC(=O)c1cccc(S(=O)(=O)Nc2cccc(C(c3c(O)c4c(oc3=O)CCCCCC4)C3CC3)c2)c1` (configuration not stated), for which the EC50 in data set [1] is 2.6 µM. In addition, the CC50 in data set [2] was greater than 30 µM. Moreover, in data set [3], the affinity, expressed as Ki, was 0.0014 µM.

Regarding `O=c1c2c(oc(O)c1C(c1cccc(NS(=O)(=O)c3cscn3)c1)C1CC1)CCCCCC2` (configuration not stated), in data set [1], the EC50 was greater than 3 µM. Moreover, the CC50 in data set [2] is greater than 30 µM. In data set [3], this compound registered a Ki of 0.0016 µM.

As for `O=c1c2c(oc(O)c1C(c1cccc(NS(=O)(=O)c3ccc(I)cc3)c1)C1CC1)CCCCCC2` (configuration not stated), the EC50 in data set [1] came to 5.3 µM. For the same compound, the CC50 in data set [2] is greater than 30 µM. The compound also gave a Ki in data set [3] of 0.0031 µM.

On to `O=c1c2c(oc(O)c1C(c1cccc(NS(=O)(=O)c3cccc(Cl)c3)c1)C1CC1)CCCCCC2` (configuration not stated), for which, in data set [1], the EC50 was found to be 3.2 µM. The CC50 in data set [2] is greater than 30 µM. Also, affinity in data set [3] was put at a Ki of 0.0027 µM.

Regarding `NC(=O)c1ccc(S(=O)(=O)Nc2cccc(C(c3c(O)c4c(oc3=O)CCCCCC4)C3CC3)c2)cc1` (configuration not stated), the EC50 in data set [1] turned out to be 5.8 µM. Moreover, the CC50 in data set [2] is greater than 30 µM. Besides, affinity in data set [3] was put at a Ki of 0.0019 µM.

For the compound `COc1ccc(S(=O)(=O)Nc2cccc(C(c3c(O)c4c(oc3=O)CCCCCC4)C3CC3)c2)cc1OC` (configuration not stated), the EC50 in data set [1] was found to be 4.1 µM. Also, the CC50 in data set [2] is greater than 30 µM. In data set [3], this compound came in with a Ki of 0.0068 µM.

As to `N#Cc1ccccc1S(=O)(=O)Nc1cccc(C(c2c(O)oc3c(c2=O)CCCCCC3)C2CC2)c1` (configuration not stated), the EC50 in data set [1] is greater than 10 µM. For the same compound, the CC50 in data set [2] is greater than 30 µM. The compound further displayed a Ki in data set [3] of 0.0074 µM.

Consider `CC(C)CC(c1cccc(NS(=O)(=O)c2ccc(F)cc2)c1)c1c(O)c2c(oc1=O)CCCCCC2` (configuration not stated), for which the EC50 in data set [1] is greater than 10 µM. Further, in data set [2], the CC50 was greater than 30 µM. This compound had an inhibitory constant (Ki) in data set [3] of 0.0028 µM.

On to `O=c1c2c(oc(O)c1C(c1cccc(NS(=O)(=O)c3ccc(OC(F)(F)F)cc3)c1)C1CC1)CCCCCC2` (configuration not stated), for which the EC50 in data set [1] stood at 3.4 µM. The CC50 in data set [2] is greater than 30 µM. In addition, the Ki in data set [3] stood at 0.004 µM.

For `Cn1cnc(S(=O)(=O)Nc2cccc(C(c3c(O)c4c(oc3=O)CCCCCC4)C3CC3)c2)c1` (configuration not stated), the EC50 in data set [1] was 2.7 µM. In addition, the CC50 in data set [2] is greater than 100 µM. The compound further came in with a Ki in data set [3] of 0.0016 µM.

`O=c1c2c(oc(O)c1C(c1cccc(NS(=O)(=O)c3cccc4cccnc34)c1)C1CC1)CCCCCC2` (configuration not stated): in data set [1], the EC50 stood at 1.4 µM. In data set [2], the CC50 was found to be 82 µM. The affinity in data set [3], expressed as Ki, was 0.0019 µM.

Turning to `CC(C)C(c1cccc(NS(=O)(=O)c2ccc(Cl)cc2)c1)c1c(O)c2c(oc1=O)CCCCCC2` (configuration not stated), the EC50 in data set [1] is greater than 10 µM. The CC50 in data set [2] is greater than 30 µM. For the same compound, in data set [3], the inhibitory constant (Ki) was determined as 0.018 µM.

For the compound `O=c1c2c(oc(O)c1C(c1cccc(NS(=O)(=O)c3ccc(Br)cc3)c1)C1CC1)CCCCCC2` (configuration not stated), in data set [1], the EC50 was found to be 3.2 µM. In addition, the CC50 in data set [2] is greater than 30 µM. This compound came in with a Ki in data set [3] of 0.0021 µM.

`CCC(c1cccc(NS(=O)(=O)c2ccc(C#N)cc2)c1)c1c(O)c2c(oc1=O)CCCCCC2` (configuration not stated): the EC50 in data set [1] is 3.3 µM. In data set [2], the CC50 was greater than 30 µM. The affinity in data set [3] corresponds to a Ki of 0.0031 µM.

Take `N#Cc1ccc(S(=O)(=O)Nc2cccc(C(c3c(O)oc4c(c3=O)CCCCCC4)C3CC3)c2)nc1` (configuration not stated): the EC50 in data set [1] amounted to 0.9 µM. Also, the CC50 in data set [2] is greater than 30 µM. The affinity in data set [3] corresponds to a Ki of 0.001 µM.
